Measurements reported in PubChem BioAssay AID775 (SRMLSC, 2007).
About 900 (0.69%) of roughly 130,000 compounds were called active. Many of the other results were omitted from the sample, so actives are more common in it than they were. Unmarked numbers belong to inactive results.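 Rule for the calls: active = inhibition above a set limit, placed 3 SD over the median of all compounds (cut at about 26% in these data); inactive = the rest.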

assay: compounds extending yeast replicative lifespan, primary screen, S. cerevisiae, OD615 (AID 775);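 note: 0% = nicotinamide-treated wells and 100% = cells grown without nicotinamide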; settings: S. cerevisiae growth with nicotinamide, at 10 µM, stronger effect = higher value, deaD strain in restrictive glucose medium
Method in brief: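 Measured by: optical density (absorbance) at 615 nm; System: modified budding yeast, DeaD strain; Medium: restrictive CSMM-D dextrose medium; Timing: 4 h preincubation then 48 h treatment at 30 °C.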

Row | SMILES | inhibition of the nicotinamide effect
1 | CC1Cc2ccccc2N1C(=O)CSc1nc2ccccc2o1 (stereo not drawn) | -13.2%
2 | Cc1ccc(S(=O)(=O)Nc2ccccc2CNc2c(C)n(C)n(-c3ccccc3)c2=O)cc1 | 43% (active)
3 | Cc1nccn1CC(=O)N/N=C/c1ccc(O)c(O)c1 | 0.31%
4 | Cc1cc(O)ccc1NC1=CC(=O)CC(C)(C)C1 | 11.5%
5 | CCCCSc1[nH]c(=O)c(C(=O)OCC)cc1C#N | 35.7% (active)
6 | COc1cc(NC(=S)NNC(=O)CC(C)C)c(OC)cc1Cl | 0.62%
7 | O=S(=O)(ON(c1ccccc1)S(=O)(=O)c1ccccc1)c1ccccc1 | 43.7% (active)
8 | O=C(O)c1cccc(N2C(=O)Nc3ccccc3N2O)c1 | 4.66%
9 | CCN(CC)S(=O)(=O)c1cccc(-c2n[nH]c(=S)n2/N=C/c2ccc(C(=O)OC)cc2)c1 | -2.04%
10 | COc1cc(C(=O)Nc2cc(C(F)(F)F)ccc2N2CCOCC2)ccc1O | -3.94%
11 | O=C1Nc2cc(Cl)c(Cl)cc2N(O)N1c1cc(Cl)cc(Cl)c1 | 110% (active)
12 | O=C1Cc2ccccc2Sc2ccc(Cl)cc21 | 38.7% (active)
13 | CC(C)(C)OC(=O)N/N=C/c1ccc(C(=O)O)cc1 | -2.34%
14 | COc1ccc(NC(=O)/C(Cl)=C(/Cl)S(=O)Cc2ccc(C)cc2)cn1 (stereo not drawn) | 45.5% (active)
15 | O=C1CC(c2cccc(Cl)c2)CC(O)=C1C=Nc1ccccc1 (stereo not drawn) | -1.47%
16 | Cc1ccc(S(=O)(=O)N(CC(=O)Nc2cccc([N+](=O)[O-])c2)Cc2ccc(Cl)cc2)cc1 | -5.04%
17 | COc1ccc(S(=O)(=O)Nc2c(C)n(C)n(-c3ccccc3)c2=O)cc1 | -9.71%
18 | CCc1ccc2c(c1)C(c1ccc([N+](=O)[O-])cc1)=NNC(c1ccccc1)=N2 | -1.67%
19 | Cc1cc(C(=O)COc2ccccc2[N+](=O)[O-])c(C)n1-c1cccc(S(=O)(=O)N2CCOCC2)c1 | 1.02%
20 | COc1ccccc1NC(=O)CCCc1c[nH]c2ccccc12 | -7.92%
21 | CCOC(=O)C1CCN(C(=O)/C=C/c2cc(OC)c(OC)c(OC)c2)CC1 | -0.86%
22 | CCOC(=O)C(C)Sc1nc2ccccc2c(=O)n1CC1CCCCC1 (stereo not drawn) | 8.34%
23 | COc1ccc(CC(=O)Nc2ccc3c(c2)CCC3)cc1S(=O)(=O)N1CCOCC1 | 61% (active)
24 | Cc1nc2ccccc2n1CC(=O)N/N=C/c1cccs1 | 2.27%

Row | SMILES | inhibition of the nicotinamide effect
25 | Cc1sc(NC(=S)NC(=O)c2cccs2)nc1-c1ccc(CC(C)C)cc1 | -13.7%
26 | COCCn1c(=O)[nH]c(=O)c2cc(C(=O)c3cc(OC)ccc3O)cnc21 | -5.05%
27 | CN(c1ccccc1)S(=O)(=O)c1cccc(NC(=O)Cc2c(F)cccc2Cl)c1 | 1.53%
28 | Cc1c(NC(=S)NCc2ccc(F)cc2)cccc1[N+](=O)[O-] | 0.2%
29 | CCN(CC)c1ccc([N+](=O)[O-])cc1C(=O)O | 4.32%
30 | Cc1cc(C)c(NC(=O)c2oc3ccccc3c2COc2ccccc2)c(C)c1 | 0.31%
31 | O=C(Nc1cccc([N+](=O)[O-])c1)c1ccc2c(c1)OCO2 | -0.87%
32 | Cc1c(NS(=O)(=O)c2ccc(NC3CCCC3)c([N+](=O)[O-])c2)c(=O)n(-c2ccccc2)n1C | -2.8%
33 | COc1ccc(C2=NOC(COC(=O)c3ccc4ccccc4n3)C2)cc1 (stereo not drawn) | -3.92%
34 | COC(=O)c1ccc(NC(=O)Nc2ccc(C)cc2)cc1 | -13.6%
35 | CC12CCC(C(=O)N(c3cccc(Cl)c3)C1=O)C2(C)C (stereo not drawn) | 3.45%
36 | COC(=O)c1ccc(C(=O)OC)c(NC(=S)N2CCN(c3ccc(F)cc3)CC2)c1 | -4.39%
37 | Cc1cccc(C(=O)c2cccc(C)c2)c1 | -6.29%
38 | C/C(=N\c1nc2ccccc2n1C)c1cc(Cl)ccc1O | -13.3%
39 | COC(=O)c1cn(C)c2ccc(S(=O)(=O)N3CC(C)CC(C)C3)cc2c1=O (stereo not drawn) | -19.7%
40 | Cc1cc(NS(=O)(=O)c2ccc(NC(=S)NC(=O)c3ccc(F)cc3Cl)cc2)no1 | -5.54%
41 | CCn1nc(C(=O)OCC(=O)N2c3ccccc3CC2C)c2ccccc2c1=O (stereo not drawn) | -14.7%
42 | Cc1ccccc1C(OCCN(C)C)C1CCCCC1 (stereo not drawn) | -0.42%
43 | COc1ccc(C(=O)NNS(=O)(=O)c2ccc(C)cc2)cc1 | 3.8%
44 | COc1cccc(NC(=O)CC(c2ccc(OC(C)C)cc2)c2ccccc2OC)c1 (stereo not drawn) | 9.84%
45 | CCn1ncc(CNC(=O)C2(C)CC2(Br)Br)c1C (stereo not drawn) | 9.74%
46 | O=C(Nc1ccc2ccccc2c1)/C(=C\c1ccc2c(c1)OCO2)NC(=O)c1ccco1 | 2.64%
47 | CCCN1Cc2cccc(C(=O)Nc3ccc(S(=O)(=O)N4CCCCCC4)cc3)c2C1=O | -3.05%
48 | O=C(CN1C(=O)NC2(CCCCCC2)C1=O)NCc1cccs1 | 7.48%
